Source: ChEMBL document CHEMBL4823269, “Acyclic nucleoside phosphonates with 2-aminothiazole base as inhibitors of bacterial and mammalian adenylate cyclases” (Eur J Med Chem, 2021)

Experiments:
J774.A1 = assay: Cytotoxicity against mouse J774.A1 cells assessed as reduction in cell viability at 10 uM measured after 5 hrs by Cell TiterGlo Luminescent assay relative to control; format: cell-based; settings: j774.a1, 5 h
[1] = Inhibition of Bordetella pertussis ACT by cell free assay
Summary of the method: (§1)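 Run cell-free on the bacterial enzyme, with the phosphono diphosphate forms (nucleoside triphosphate analogues) added directly rather than the bisamide prodrugs; an IC50 was obtained.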

[2] = Inhibition of Bordetella pertussis ACT exposed to mouse J774.A1 cells assessed as inhibition of ACT-induced cAMP accumulation cells pretreated for 5 hrs measured after 30 mins followed by enzyme addition by immunoassay; format: cell-based
[3] = biological target: T1, Calmodulin-sensitive adenylate cyclase (Bacillus anthracis, UniProt P40136); assay: Inhibition of Bacillus anthracis edema factor by cell free assay; summary of the method: as §1
T1 sequence (P40136 whole entry): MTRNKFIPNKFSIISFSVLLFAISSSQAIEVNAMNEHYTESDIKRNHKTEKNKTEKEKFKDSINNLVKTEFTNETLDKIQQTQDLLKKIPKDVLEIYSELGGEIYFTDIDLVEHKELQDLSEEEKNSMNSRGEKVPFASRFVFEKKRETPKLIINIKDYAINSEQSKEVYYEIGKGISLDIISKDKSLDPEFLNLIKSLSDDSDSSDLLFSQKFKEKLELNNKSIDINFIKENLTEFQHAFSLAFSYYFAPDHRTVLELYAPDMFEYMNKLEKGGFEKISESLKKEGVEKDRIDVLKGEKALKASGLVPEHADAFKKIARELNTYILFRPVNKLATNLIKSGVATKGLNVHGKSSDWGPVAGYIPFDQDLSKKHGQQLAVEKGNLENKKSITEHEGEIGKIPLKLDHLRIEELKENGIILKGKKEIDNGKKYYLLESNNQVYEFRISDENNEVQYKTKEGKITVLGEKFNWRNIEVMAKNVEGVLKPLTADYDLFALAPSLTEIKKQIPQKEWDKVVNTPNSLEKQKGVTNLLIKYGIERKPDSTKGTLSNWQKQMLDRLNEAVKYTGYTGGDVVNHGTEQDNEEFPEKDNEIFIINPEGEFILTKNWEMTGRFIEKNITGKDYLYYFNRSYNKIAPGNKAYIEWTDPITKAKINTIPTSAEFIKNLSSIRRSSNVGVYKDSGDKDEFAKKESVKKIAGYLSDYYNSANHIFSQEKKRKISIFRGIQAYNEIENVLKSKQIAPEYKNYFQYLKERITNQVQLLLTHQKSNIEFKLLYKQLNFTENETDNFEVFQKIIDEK

Compound	Activity (J774.A1) [%]	IC50 [1] [nM]	IC50 [2] [nM]	IC50 [3] [nM]
CCCCOc1cccc(-c2sc(N)nc2CCOCP(=O)(N[C@@H](Cc2ccccc2)C(=O)OC(C)C)N[C@@H](Cc2ccccc2)C(=O)OC(C)C)c1	35			
CNC(=O)c1ccc(-c2sc(N)nc2CCOCP(=O)(O)OP(=O)(O)OP(=O)(O)O)cc1		37.4		
CC(C)OC(=O)[C@H](Cc1ccccc1)NP(=O)(COCCc1nc(N)sc1-c1ccccc1OCc1ccccc1)N[C@@H](Cc1ccccc1)C(=O)OC(C)C	115		> 10000	
CC(C)OC(=O)[C@H](Cc1ccccc1)NP(=O)(COCCc1nc(N)sc1-c1cccc(F)c1)N[C@@H](Cc1ccccc1)C(=O)OC(C)C	99			
CC(C)Cc1sc(N)nc1-c1ccc(P(=O)(O)OP(=O)(O)OP(=O)(O)O)o1		16000		5060
Nc1nc(CCOCP(=O)(O)OP(=O)(O)OP(=O)(O)O)c(-c2ccccc2OCc2ccccc2)s1		184		7810
CC(C)OC(=O)[C@H](Cc1ccccc1)NP(=O)(COCCc1csc(N)n1)N[C@@H](Cc1ccccc1)C(=O)OC(C)C	72		> 10000	
Nc1nc(CCOCP(=O)(O)OP(=O)(O)OP(=O)(O)O)c(-c2cccc(OCc3ccccc3)c2)s1		192		
CC(C)OC(=O)[C@H](Cc1ccccc1)NP(=O)(COCCc1nc(N)sc1-c1cccnc1)N[C@@H](Cc1ccccc1)C(=O)OC(C)C	99		2620	
CC(C)Oc1ccc(-c2sc(N)nc2CCOCP(=O)(O)OP(=O)(O)OP(=O)(O)O)cc1		185		
CC(C)Cc1sc(N)nc1-c1ccc(P(=O)(O)N[C@@H](Cc2ccccc2)C(=O)OC(C)C)o1	86		14200	
CNC(=O)c1cccc(-c2sc(N)nc2CCOCP(=O)(N[C@@H](Cc2ccccc2)C(=O)OC(C)C)N[C@@H](Cc2ccccc2)C(=O)OC(C)C)c1	106		8450	
Nc1nc(CCOCP(=O)(O)OP(=O)(O)OP(=O)(O)O)c(-c2cccc(F)c2)s1		313		
CNC(=O)c1ccc(-c2sc(N)nc2CCOCP(=O)(N[C@@H](Cc2ccccc2)C(=O)OC(C)C)N[C@@H](Cc2ccccc2)C(=O)OC(C)C)cc1	99			
CC(C)OC(=O)[C@H](Cc1ccccc1)NP(=O)(COCc1csc(N)n1)N[C@@H](Cc1ccccc1)C(=O)OC(C)C	83		> 10000	
COc1ccc(-c2sc(N)nc2CCOCP(=O)(N[C@@H](Cc2ccccc2)C(=O)OC(C)C)N[C@@H](Cc2ccccc2)C(=O)OC(C)C)c(C)c1	57		1160	
CNS(=O)(=O)c1cccc(-c2sc(N)nc2CCOCP(=O)(N[C@@H](Cc2ccccc2)C(=O)OC(C)C)N[C@@H](Cc2ccccc2)C(=O)OC(C)C)c1	99			
CC(C)Cc1sc(N)nc1-c1ccc(P(=O)(NC(Cc2ccccc2)C(=O)OC(C)C)N[C@@H](Cc2ccccc2)C(=O)OC(C)C)o1 (stereo not given in full)	88		2120	
CC(C)OC(=O)[C@H](Cc1ccccc1)NP(=O)(COCCc1nc(N)sc1-c1cccc(OCc2ccccc2)c1)N[C@@H](Cc1ccccc1)C(=O)OC(C)C	72			
CC(C)OC(=O)[C@H](Cc1ccccc1)NP(=O)(COCCc1nc(N)sc1-c1ccc(OC(C)C)cc1)N[C@@H](Cc1ccccc1)C(=O)OC(C)C	81			
CNS(=O)(=O)c1ccc(-c2sc(N)nc2CCOCP(=O)(N[C@@H](Cc2ccccc2)C(=O)OC(C)C)N[C@@H](Cc2ccccc2)C(=O)OC(C)C)cc1	94		> 10000	
CC(C)OC(=O)[C@H](Cc1ccccc1)NP(=O)(COCCn1cnc2c(N)ncnc21)N[C@@H](Cc1ccccc1)C(=O)OC(C)C	93		150	
CC(C)OC(=O)[C@H](Cc1ccccc1)NP(=O)(COCCc1nc(N)sc1-c1ccccc1)N[C@@H](Cc1ccccc1)C(=O)OC(C)C	112			
CC(C)OC(=O)[C@H](Cc1ccccc1)NP(=O)(COCc1nc(N)sc1-c1ccccc1)N[C@@H](Cc1ccccc1)C(=O)OC(C)C	54		4680	
CC(C)OC(=O)[C@H](Cc1ccccc1)NP(=O)(COCCc1nc(N)sc1-c1cccc(OC(C)C)c1)N[C@@H](Cc1ccccc1)C(=O)OC(C)C	44		1720	
CC(C)OC(=O)[C@H](Cc1ccccc1)NP(=O)(COCCc1nc(N)sc1Sc1ccccc1)N[C@@H](Cc1ccccc1)C(=O)OC(C)C	36		930	
COc1cc(OC)cc(-c2sc(N)nc2CCOCP(=O)(N[C@@H](Cc2ccccc2)C(=O)OC(C)C)N[C@@H](Cc2ccccc2)C(=O)OC(C)C)c1	86		1430	
Nc1ncnc2c1ncn2CCOCP(=O)(O)OP(=O)(O)OP(=O)(O)O [ADEFOVIR DIPHOSPHATE]		17.8		36
